Assays:
Solubility in DMSO = type: physicochemical; settings: at 100 μM in DMSO
[1] = test system: S. epidermidis ATCC 12228; test: Bacterial growth assay, S. epidermidis; type: cell-based, Staphylococcus epidermidis; settings: 100 μM, after 6 h
Method in brief: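 Overnight culture at 37 °C and 300 rpm in 1% peptone, 1% beef extract, 0.5% NaCl (pH 7.1), diluted 15×. Grown at 37 °C and 300 rpm with test compound at 100 μM, 0.3% DMSO (negative control) or ampicillin 100 μg/mL (positive control). A595 read at 6 h. Four independent experiments, mean ± SEM, Bonferroni all-pair comparison.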

E. coli BL21 = test: Bacterial growth assay, E. coli BL21; type: cell-based; settings: 100 μM, 4 and 8 h
Method in brief: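 E. coli BL21 grown overnight at 37 °C and 300 rpm in 0.5% yeast extract, 1% tryptone, 0.5% NaCl (pH 7.0), then diluted 10×. Grown at 37 °C and 300 rpm with test compound at 100 μM, 0.3% DMSO (negative control) or ampicillin 100 μM (positive control). A595 read at 4, 6 and 8 h. Four independent experiments, mean ± SEM, Dunnett's test.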

MDCK cells = test: Mammalian cells growth/toxicity assay; type: cell-based, Canine; settings: 30 μM, 1 day
Method in brief: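 MDCK cells kept in DMEM with 10% FBS, penicillin/streptomycin and 2 mM L-glutamine. Seeded at 5.0 × 10^3 cells/well for 6 h (37 °C, 5% CO2), then starved overnight in 0.25% FBS DMEM. Exposed for 1 day to test compound at 30 μM or ampicillin 30 μM (negative control). CCK-8 added; A450 of WST-8 formazan read after 3 h. Four independent experiments, mean ± SEM, Dunnett's test.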

SH-SY5Y cells = test: Mammalian cells growth/toxicity assay; type: cell-based, human; settings: data not shown; 2 days
E. coli JM109 = test: Bacterial growth assay, E. coli JM109; type: cell-based; settings: data not shown
Method in brief: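 JM109 culture handled as follows: overnight growth at 37 °C, 300 rpm, in 0.5% yeast extract/1% tryptone/0.5% NaCl medium (pH 7.0), then 10× dilution. Incubated at 37 °C, 300 rpm, in medium with test compound, 0.3% DMSO as negative control or ampicillin as positive control. Culture absorbance at 595 nm read after 4, 6 and 8 h.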

wild-type saDHFR = wild-type saDHFR (Staphylococcus aureus, UniProt P0A017); test: S. aureus DHFR enzymatic assay; type: biochemical
Sequence of wild-type saDHFR (P0A017 whole entry): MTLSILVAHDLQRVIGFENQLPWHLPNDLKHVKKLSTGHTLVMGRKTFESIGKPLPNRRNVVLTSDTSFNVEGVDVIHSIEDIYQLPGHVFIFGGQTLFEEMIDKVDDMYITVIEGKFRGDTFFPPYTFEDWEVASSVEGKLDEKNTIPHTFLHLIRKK

| Compound | Solubility in DMSO (Solubility in DMSO) | Inhibitory effect on the growth of S. epidermidis [1] | Inhibitory effect on the growth of E. coli BL21 (E. coli BL21) | Toxic effects on MDCK cells (MDCK cells) | Cell death induced in SH-SY5Y cells (SH-SY5Y cells) | Inhibitory effect on the growth of E. coli JM109 (E. coli JM109) | IC50 (wild-type saDHFR) |
| --- | --- | --- | --- | --- | --- | --- | --- |
| Cc1ccc(CN2C(=O)C(=C3SC(=S)N(CC(=O)O)C3=O)c3ccccc32)cc1 [KBS2, {5-[1-(4-methylbenzyl)-2-oxo-1,2-dihydro-3H-indol-3-ylidene]-4-oxo-2-thioxo-1,3-thiazolidin-3-yl}acetic acid] | not soluble |  |  |  |  |  |  |
| CCOCCCN1C(=O)C(=C2C(=O)N(Cc3ccc(Cl)cc3)c3ccccc32)SC1=S [KBS5, 1-(4-chlorobenzyl)-3-[3-(3-ethoxypropyl)-4-oxo-2-thioxo-1,3-thiazolidin-5-ylidene]-1,3-dihydro-2H-indol-2-one] |  | inactive |  |  |  |  |  |
| O=C(O)CN1C(=O)C(=C2C(=O)N(Cc3ccccc3Cl)c3ccccc32)SC1=S [KBS3, {5-[1-(2-chlorobenzyl)-2-oxo-1,2-dihydro-3H-indol-3-ylidene]-4-oxo-2-thioxo-1,3-thiazolidin-3-yl}acetic acid] |  | significant inhibitory effects | no inhibitory effects | did not exhibit toxic effects | 35.4–52.1% | no inhibitory effects |  |
| O=C(O)CN1C(=O)C(=C2C(=O)N(Cc3ccc(Cl)cc3)c3ccccc32)SC1=S [KB1, {5-[1-(4-chlorobenzyl)-2-oxo-1,2-dihydro-3H-indol-3-ylidene]-4-oxo-2-thioxo-1,3-thiazolidin-3-yl}acetic acid] |  | strong inhibitory effects | did not show inhibitory effects | did not show any toxic effects | 43.3% | did not show inhibitory effects |  |
| O=C(O)CCN1C(=O)C(=C2C(=O)N(Cc3ccc(F)cc3)c3ccccc32)SC1=S [KBS4, 3-{5-[1-(4-fluorobenzyl)-2-oxo-1,2-dihydro-3H-indol-3-ylidene]-4-oxo-2-thioxo-1,3-thiazolidin-3-yl}propanoic acid] |  | significant inhibitory effects | no inhibitory effects | did not exhibit toxic effects | 35.4–52.1% | no inhibitory effects |  |
| O=C(O)CCCN1C(=O)C(=C2C(=O)N(Cc3ccc(Cl)cc3)c3ccccc32)SC1=S [KBS1, 4-{5-[1-(4-chlorobenzyl)-2-oxo-1,2-dihydro-3H-indol-3-ylidene]-4-oxo-2-thioxo-1,3-thiazolidin-3-yl}butanoic acid] |  | significant inhibitory effects | no inhibitory effects | weak toxic effect | 35.4–52.1% | no inhibitory effects | 460 ± 170 nM |

From paper PMC4334291 (Journal of Chemical Information and Modeling, 2014)
